In BindingDB's records for doi:10.1021/jm0303608 (University of Florida, 2004):

Columns and labels:
Melanocortin receptor 4 = Melanocortin receptor 4 (Mus musculus, UniProt P56450); experiment: Effective concentration against mouse melanocortin MC4 receptor
How it was run: (§1)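 HEK-293 cells stably expressing the mouse receptor (calcium phosphate transfection, G418 1 mg/mL selection) were transfected with 4 μg CRE/β-galactosidase reporter. EC50 came from nonlinear least-squares fit; at least three independent experiments.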

Melanocortin receptor 3 = Melanocortin receptor 3 (Mus musculus, UniProt P33033); experiment: Effective concentration against mouse Melanocortin 3 receptor; how it was run: as §1
Sequence of Melanocortin receptor 3 (P33033 whole entry): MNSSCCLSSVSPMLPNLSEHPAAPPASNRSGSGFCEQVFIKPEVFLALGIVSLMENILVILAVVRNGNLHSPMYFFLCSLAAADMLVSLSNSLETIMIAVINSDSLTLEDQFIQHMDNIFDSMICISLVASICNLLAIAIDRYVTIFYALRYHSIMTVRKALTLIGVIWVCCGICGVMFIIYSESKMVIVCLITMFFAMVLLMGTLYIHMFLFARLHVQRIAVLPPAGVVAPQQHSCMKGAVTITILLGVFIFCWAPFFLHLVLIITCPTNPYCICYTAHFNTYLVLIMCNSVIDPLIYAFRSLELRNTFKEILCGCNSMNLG

Sequence of Melanocortin receptor 4 (P56450 whole entry): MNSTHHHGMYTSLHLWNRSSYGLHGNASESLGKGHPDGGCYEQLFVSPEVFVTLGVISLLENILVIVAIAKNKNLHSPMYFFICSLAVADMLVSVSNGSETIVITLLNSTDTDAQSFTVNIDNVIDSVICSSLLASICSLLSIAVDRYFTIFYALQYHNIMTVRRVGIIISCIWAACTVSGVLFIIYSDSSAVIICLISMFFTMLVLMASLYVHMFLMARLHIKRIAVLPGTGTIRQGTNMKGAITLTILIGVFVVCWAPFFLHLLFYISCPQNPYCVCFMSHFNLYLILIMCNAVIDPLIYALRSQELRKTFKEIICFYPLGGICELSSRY

Row | SMILES | Kd (Melanocortin receptor 4) [nM] | Kd (Melanocortin receptor 3) [nM]
1 | C[C@@H]1NC(=O)[C@H](CC(N)=O)NC(=O)[C@H](Cc2ccccc2)NC(=O)[C@H](Cc2ccccc2)NC(=O)[C@H](CCCNC(=N)N)NC(=O)[C@@H](NC(=O)[C@@H](N)Cc2ccc(O)cc2)CC(=O)NC[C@@H](C(=O)N[C@@H](Cc2ccc(O)cc2)C(N)=O)NC(=O)[C@H](Cc2ccccc2)NC1=O [Tyr-c[Asp-Arg-Phe-Phe-Asn-Ala-Phe-Dpr]-Tyr-NH2] | 1260 | 
2 | C[C@@H]1NC(=O)[C@@H](CC(N)=O)NC(=O)[C@H](Cc2ccccc2)NC(=O)[C@@H](Cc2ccccc2)NC(=O)[C@H](CCCNC(=N)N)NC(=O)[C@@H](NC(=O)[C@@H](N)Cc2ccc(O)cc2)CC(=O)NC(C(=O)NN[C@H](Cc2ccc(O)cc2)C(=O)C(N)=O)NC(=O)C(=O)[C@@H](Cc2ccccc2)NC1=O (stereo partly drawn) [Tyr-c[Asp-Arg-Phe-Phe-Asn-Ala-Phe-Dpr]-Tyr-NH2] |  | 2000
